Measured values from the EternaBench riboswitch data.

System: MS2 coat protein
Experiment: apparent Kd, MS2 coat protein; higher = weaker binding; RNA-MaP array; FMN 200 µM where present
Procedure, shortened: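 The apparent Kd is reported as the median of filtered per-cluster binding-curve fits. To get these curves, designs transcribed by stalled E. coli RNA polymerase on Illumina sequencing-chip clusters were titrated with SNAP-549-labelled MS2 coat protein from 0.7 or 1.5 nM, doubling to 3 µM. Titrations were run without and then with constant ligand in 100 mM Tris-HCl pH 7.5, 80 mM KCl, 4 mM MgCl2, BSA, DTT, yeast tRNA and Tween-20, and green signal was normalised to red-channel RNA signal and control-cluster median Fmax.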

[1] = designed as: ON switch for flavin mononucleotide, no ligand
[2] = ligand present: flavin mononucleotide, designed as: ON switch for flavin mononucleotide
[3] = designed as: OFF switch for flavin mononucleotide, no ligand
[4] = ligand present: flavin mononucleotide, designed as: OFF switch for flavin mononucleotide

Sequence | apparent Kd [1] [nM] | apparent Kd [2] [nM] | apparent Kd [3] [nM] | apparent Kd [4] [nM]
UUGGACGUCGUAGGCUAUGUAGGAUAUUCCUACAUGAGGAUCACCCAUGUUGACAUGGAAGAAGGACAGAAGGACGAUGUCCAU | 173 | 4.35 |  | 
AAUGUCUGAGGAUAUCGUUUUUUGUACAUGAGGAUCACCCAUGUCCAAUUUUGUAUAUUACGAGAAGGCAGUGGAA |  |  | 14.9 | 22.4
UGUUGUAUUACAGGAUAUCUAUGAUUUUUAUUUAGAGAAGGGUAUUCACAUGAGGAUCACCCAUGUAUAUACGAGGAAGUUGUG | 46.1 | 51.7 |  | 
AAGUCAGCAGGAUAUGCGAUGUUGUGCUAGAUAGCGGGACCACAUGAGGAUCACCCAUGUAGAAGGGCUGGCUA |  |  | 34 | 22.5
AAAAAGCGAGGAUAUACAUGAGGAUCACCCAUGUCAAACGGUAAGACCGCAGGAAAAAGUAGAAGGCGCAAAAA |  |  | 61.5 | 98.5
CGAAGUCCGUAGAAGGGUGACAUGAGGAUCACCCAUGUGCGAGCCGUGGGAGUCAGCGGCUCGCCACAGGAUAUACGGAGCACG | 30.6 | 26 |  | 
CUCAUGUAAGGAUAUCAGUAGUAAAAAAAUAAAAUUACUACUGAGAAGGUACAUGAGGAUCACCCAUGUCCUUC |  |  | 96.1 | 56.2
GAUUGGCGACAAUUACAUGAGGAUCACCCAUGUUGUAGUAUGCAGGAUAUGUGGUAUAUUAUUUAACAGAAGGGCAAUAAUUUU | 69.6 | 85.9 |  | 
GCGAUUUUGUAGAAGGUACGUGAUUAGUCAAAGUAAGGAUAUACUGACAUGAGGAUCACCCAUGUAUUAAUAGUUAACAGUCGC | 94.6 | 23.1 |  | 
GCUAUUGAUGUAGGAUAUGAUAUAGAAACUAUGUCAGAAGGACAUGAGGAUCACCCAUGUCAAUGGAUGGAGAGAAGAAAUGGC |  |  | 47.8 | 59.2
AAAAAGUCAGGAUAUGGAAAAAAAAAAAAAAAAAAAAAAAACCAGAAGGGACAUGAGGAUCACCCAUGUAAAAA |  |  | 71.5 | 43.8
GGUUGUCAUAGUCAUCCUUUCCGUACAUGAGGAUCACCCAUGUAGGAUAUGCUACUCACAGUGUAGCAGAAGGGCGUGUGUCUU |  |  | 16.6 | 17.6
AAAUAAACUACCAUAAUAUCCUCACAUGAGGAUCACCCAUGUCAGGAUAUUUGUCCUAAAAGGACAGAGAAGGGACGUGGUAGA |  |  | 5.43 | 11.1
AAUAUGUUGCAGAAGGCUAUAUUUUUUUAGUACCUCAUGACAUGAGGAUCACCCAUGUUUUUGUUGGAGGAUAUGCAAUAUAUU |  |  | 8.07 | 7.56
CCGAAUGUCACAGGAUAUGGUCCGGGCACGCGACCAGAAGGGUGAUCUCACAUGAGGAUCACCCAUGUGCAGGCGUAAGGCUGC | 28.4 | 193 |  | 
GUUAGACAUGAGGAUCACCCAUGUGAGGAUAUGAUGCGAUCGUGCUGACAUGAUCGCAUCAGAAGGCACAUAUG |  |  | 133 | 190
AGCUGUGGCCGAGGAUAUCUAAUAUCUCAAACCGAAAUAUAAUCGGACAUGAGGAUCACCCAUGUAGAGAAGGCGGUCUCAGCA |  |  | 31.1 | 85
GUAGCAUACCAAGGAUAUUUAGGGCUUUGAUAGACAUGAGGAUCACCCAUGUGGCGUUAGUCAAGGGAGAAGGUGGUAUGCUAC | 22.6 | 14.5 |  | 
CAGUACUGAGGAUAUACAUGAGGAUCACCCAUGUGAAUAGCAUAGGAAACUAUGCUAUGUAGAAGGCAGUACUG |  |  | 14.1 | 22.6
AGCUACGUUUCGUAGCAGUGUCAUCGAGAAGGCCCUUACAUGACAACAUGAGGAUCACCCAUGUGGGAGGAUAUCGAUGAUACA | 11.4 | 8.98 |  | 
GGUACUCAAAGAGUACCAAUACGAACAUGAGGAUCACCCAUGUAGGAUAUGCUACUCAAAGAGUAGCAGAAGGACGUGUGCCUU |  |  | 21.4 | 42.4
AAGAAGUCAGGAUAUCCAGCUCGUCACUUGCGUGAUGAGUUGGAGAAGGGACAUGAGGAUCACCCAUGUAAAGU |  |  | 56.9 | 55.5
AAUAAACAUGAGGAUCACCCAUGUAAGGAUAUGCGAACAAUAAGAAGACAAUAAUAAAGCAGAAGGUACAAGAG |  |  | 78.1 | 96.2
GGAAAGUAAGGAUAUGCGAACAAACAAACAAACAAAAGGGAACAUGAGGAUCACCCAUGUAGAAGGUGCAAACA |  |  | 46.3 | 35.9
CUGGUUCUCGUAGGAUAUGUAGGAUAUGCCUACAUGAGGAUCACCCAUGUUCGCAUGGCAGAAGGACAGAAGGACGAUCACCAC | 323 | 20.7 |  | 
CGCUGUCAUGCAGGAUAUGCAUUGGAUUACAAUGCAGAAGGGCGAUUACAUGAGGAUCACCCAUGUGUAGACAGUGAAGAAGAG | 415 | 34.4 |  | 
AUCCUACAUGAGGAUCACCCAUGUCAGGAUAUCCAAGAAAUGUGGCCGUAUCGGCCACGGAGAAGGGACGGGUG |  |  | 40 | 60.8
GCCUCAUAGUAGAAGGGACUUAGGCAGUUAAGCAUCAUGUCCAAUUAACAUGAGGAUCACCCAUGUCAGGAUAUACUAAGAGGC |  |  | 8.03 | 25.1

Sequence | apparent Kd [1] [nM] | apparent Kd [2] [nM] | apparent Kd [3] [nM] | apparent Kd [4] [nM]
GGUACCAUCACAGGAUAUGCUUUUCUUUGGGAAGCAGAAGGGUGUAACAUGAGGAUCACCCAUGUGGUGCCAGGGCGUGAGCCC | 182 | 14.7 |  | 
CGGCGGAAAGGAUAUGCAGAAAUAUCAAAAUGUGGGCCACGACAUGAGGAUCACCCAUGUAGAAGGUUCAGCCG |  |  | 15.5 | 12.7
AAAAGGUUAGGAUAUGCCCGCCGGGUGGGAAGGCCGGGUGGGUAGAAGGGACAUGAGGAUCACCCAUGUAUAAA |  |  | 47 | 19.9
UUUUAACAUGAGGAUCACCCAUGUGAGGAUAUCGAUAUUUUUAUUAAUAUUAAUAAAACGAGAAGGCACAUUUU |  |  |  | 90.2
GAAACCUCAGGUUAAGGUUGACGACAUGAGGAUCACCCAUGUAGAAGGACCAAGGCGACCGUACGGUAGGAUAUACACGGGAGG |  |  | 10.8 | 24.9
AAUAUAGAGCUGGUCUCAAAAUAAACAUGAGGAUCACCCAUGUAGGAUAUCAGCACGAUAAGUGCUGAGAAGGACAUCCAGCUC |  |  | 16.3 | 18.4
AUGCUUUUUGUAGGAUAUACAUUUUGUACGUAUGUAGAAGGACAUGAGGAUCACCCAUGUAAAUAAAUAUUAAAUAUCAUACUU |  |  | 54.6 | 39.6
GGGAGACAUGAGGAUCACCCAUGUGAAAACGUGCGAGGAUAUCAAUGGAAACCAUACUGUUGAGAAGGCGUUUGUC | 100 | 55 |  | 
UUAACAUGAGGAUCACCCAUGUCGUGCAAGAUGAGUUCUGGUGAGGAUAUACAUGGUAAAGAACUGUAGAAGGCACUGGGUACA | 290 | 139 |  | 
GGAUCGAGUGUGAGGAUAUGCUGGUCCUUGGAUCAGCAGAAGGCACAUGAGGAUCACCCAUGUGAAAACGGUCC |  |  | 26.6 | 189
AUUCCCAACCAGAAGGACAUGAGGAUCACCCAUGUAGGAUAUGGGUGGGCGACCCGAACUUGGACGAAAUCGCAAUUCUCACAC | 57.8 | 10.4 |  | 
AGACGGAGCAGAGGAUAUACAUGAGGAUCACCCAUGUAAAUGAAAGAUAGCAGCAAAGCUGCAAUGUAGAAGGCUGCUCCGUCA |  |  | 29.2 | 83.8
AGAAAUUAGUGAGGAUAUGCAUAAUAUUUAGCUGCAGAAGGCACGGACCACAAGACAUGAGGAUCACCCAUGUGGUAUAUAGAU |  |  | 24.9 | 30.9
UCUAGGGACGCAGGAUAUGGAGUGAGUGUCUAUCACAUGAGGAUCACCCAUGUUUGGGUCUCACGCUAGAAGGGCGAAUGUGGG | 357 | 63.5 |  | 
CAGGUAGCUAGAGGAUAUACACGUCUGGAUAAACCAGACGAAUAAACCACAUGAGGAUCACCCAUGUAGAAGGCUAGCUGCCUG |  |  | 15.2 | 22.7
GGAUAGGACAGAGGAUAUACGUGCUAGAGAUACUAGCAAAAUUUCAUCACAUGAGGAUCACCCAUGUAGAAGGCUGUCCUAUCG |  |  | 4.81 | 8.63
AGCCUUAGAGGAUAUACAUGAUCCUCCAUCGCGAAAGGGCUACAUGAGGAUCACCCAUGUAGAAGGCUGAGGGA |  |  | 20.1 | 33.6
UUGGACGUCGUAGGAUAUGUAGGAUAUUCCUACAUGAGGAUCACCCAUGUUGACAUGGAAGAAGGACAGAAGGACGAUAUCCAU | 289 | 5.01 |  | 
AAUUCGUCAGGAUAUGCAUGUAAUUGUUACAUUUCGCCGUUGCAGAAGGGACAUGAGGAUCACCCAUGUAAGUC |  |  | 32.8 | 34.9
AAUAAAUAGGAGGAUAUCGUAUCGGAAACGAUACGAGAAGGUCUAACAUGAGGAUCACCCAUGUUCCUCAAUAA |  |  | 33.1 | 95.8
GGACAUCCCACAGGAUAUGCUGGACUUUGUCCAGCAGAAGGGUGAACAUGAGGAUCACCCAUGUAUAGGAUGUCCAUAUUUAAU | 963 | 128 |  | 
AAAGACUAAGGAUAUACAUGAGGAUCACCCAUGUCUACCCACAUGCUGGUAUCAACCUGUAGAAGGUAGUUCAA |  |  | 27.8 | 85.9
AUAAAACAUGAGGAUCACCCAUGUCAACAAAGUCGAGGAUAUGGGCAAUUAAAAUAAGAACCAGAAGGCGAAUAAU | 172 | 39.8 |  | 
AAACCACAUGAGGAUCACCCAUGUCAUAACCGUAGGGAGAAGAGAAGGGUGAGGGUGUAGCCUGCACAGGAUAUCUAGUGCCUC | 228 | 174 |  | 
UCCACUGCUGAGAAGGGAUACAUAUGGUUCUAGUCAGGAUAUCGAUACAGUGCAGCAUGAGGACAUGAGGAUCACCCAUGUAUU | 25.6 | 18.6 |  | 
UGGACUGGGCAGAAGGGACAUGAGGAUCACCCAUGUCUUGGGCUACUUCAGUCAGGAUAUGCCCAUUAAAUAUCCGUGCAUCAA |  |  | 14.9 | 73.3
GUGGCCCAGGCACAGGAUAUGUUUCUCGUAACAUGAGGAUCACCCAUGUGCCUAUGAGAUUUUUUGCAGAAGGGUGCACGCCACG | 229 | 18.1 |  | 
